Screening results from PubChem BioAssay.
SIAE inh = blocks human sialic acid acetylesterase; SIAE FP-Rh probe binding, fluorescence polarization; inhibition, % at 9.66 µM; 0.69% of 370,000 active; AID 1053197;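 active means inhibition above a cutoff: mean of compounds within the control limits plus 3 SD of those, cut at about 17% in these data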;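 further: 0% = plate median of compound wells and 100% = probe without SIAE protein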
rCAG RNA binder = molecules binding r(CAG) RNA repeats; r(CAG) RNA repeat, TO-PRO-1 dye displacement fluorescence; inhibition, % at 3 µM; 1.3% of 370,000 active; AID 651821;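 active means inhibition above the plate cutoff, the mean of all test compounds on that plate plus 3 SD, cut at about 35% in these data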;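 further: 0% = DMSO alone and 100% = 100 µM mitoxantrone as full dye displacement; higher means more dye released from RNA so lower well fluorescence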
TCR CD3 inh = human TCR-CD3 binding inhibition; 0.37% of 360,000 active; TAMRA-labeled TCR probe fluorescence, biochemical; AID 651800; inhibition, % at 9.4 µM; in the data active means inhibition above about 19%;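 further: recombinant mutant TCR 2C K166C tagged with TAMRA read by polarization; 0% = receptor in buffer alone and 100% = receptor with positive control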
HTRA1 inh = blocks human HTRA1 serine peptidase; Q92743; recombinant HTRA1, FP-rhodamine activity-based probe, fluorescence polarization; inhibition, % at 5.96 µM; 0.5% of 340,000 active; AID 504803; in the data active means inhibition above about 36%;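 further: 0% = enzyme with DMSO and 100% = wells lacking enzyme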
ABHD4 inh = inhibitors of mouse ABHD4. Q8VD66. purified mABHD4, FP-Rh probe fluorescence polarization. inhibition, % at 8.92 µM. 0.54% of 370,000 active. AID 720543;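 active means inhibition exceeding the mean over every tested compound plus 3 SD, cut at about 30% in these data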;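 further: 0% = plate median of compound wells and 100% = S159A mutant with DMSO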
Target sequence (Q8VD66 whole entry, looked up): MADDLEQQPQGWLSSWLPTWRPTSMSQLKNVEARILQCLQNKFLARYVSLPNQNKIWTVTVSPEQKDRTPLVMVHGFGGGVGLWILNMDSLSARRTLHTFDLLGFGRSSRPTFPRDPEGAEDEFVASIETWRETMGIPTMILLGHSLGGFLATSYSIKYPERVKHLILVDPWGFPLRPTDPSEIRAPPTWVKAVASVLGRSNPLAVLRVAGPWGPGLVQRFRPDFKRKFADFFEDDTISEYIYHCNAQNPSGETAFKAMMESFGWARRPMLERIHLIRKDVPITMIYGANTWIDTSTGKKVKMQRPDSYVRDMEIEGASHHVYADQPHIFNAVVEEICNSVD
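Assay system: Wild-type mouse ABHD4 protein | Medium: HEPES pH 7.0 buffer, 150 mM NaCl, 0.01% Pluronic F-127 | Incubation: Enzyme–compound pre-incubation 45 min, then probe 60 min, both 25 °C | Technique: Fluorescence polarization with parallel and perpendicular emission, 525/598 nm | Evaluation: % inhibition of FP-Rh probe binding versus controls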
rCAG binder conf = r(CAG) RNA repeat binding, confirmation; 70% of 4,300 active; inhibition, % at 3 µM; TO-PRO-1 dye displacement fluorescence; shares compounds with rCAG RNA binder;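 active means inhibition above a per-plate cutoff, the mean inhibition of sample wells plus 3 SD, cut at about 35% in these data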;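 further: loss of TO-PRO-1 fluorescence as compound displaces dye from 1x1 AA loop RNA; 0% = DMSO only wells and 100% = 100 µM mitoxantrone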
dCAG dye counter = counter-screen for rCAG RNA binders: DNA CAG dye complex inhibitors. shares compounds with rCAG RNA binder. d(CAG) DNA oligo TO-PRO-1 dye displacement, fluorescence. inhibition, % at 3 µM. 94% of 4,300 active. AID 652068;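 active means inhibition above its plate's cutoff, the mean test-well inhibition plus 3 SD, cut at about 4.8% in these data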;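 further: 0% = DNA dye mix with DMSO and 100% = 100 µM mitoxantrone; hits displace the dye from DNA and so lower well fluorescence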
DNA CAG DR = disrupts DNA CAG TO-PRO-1 complex in dose response; AID 686960; shares compounds with rCAG RNA binder; 20% of 250 active; IC50, µM; DNA CAG/GTC duplex TO-PRO-1 dye displacement fluorescence; in the data active means IC50 below about 10 µM
ABHD4 confirm = ABHD4 (mouse) inhibition, FP confirmation | AID 720658 | purified mABHD4, FP-Rh probe fluorescence polarization | inhibition, % at 8.92 µM | shares compounds with ABHD4 inh | 55% of 1,800 active;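 active means mean inhibition across replicates above the hit cutoff set in the primary screen, cut at about 30% in these data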;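 further: 0% = wild-type ABHD4 with DMSO and 100% = catalytically dead S159A mutant with DMSO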
* = called active by the depositor; i = inactive; / = not tested or not shown. Compounds with a hit are over-represented: about 2.5% of the library has one in this group of screens.

SMILES | SIAE inh | rCAG RNA binder | TCR CD3 inh | HTRA1 inh | ABHD4 inh | rCAG binder conf | dCAG dye counter | ABHD4 confirm | others
CN=CC1=C(O)CC(C)(C)CC1=O | 6.3 | -2.6 | -0.1 | 4.0 | 12.6 | / | / | /
CCC(C)(C)C(=O)Nc1ccc(OC)cc1[N+](=O)[O-] | / | / | / | 4.7 | / | / | / | /
C/C(=N\Nc1ccc(C(=O)O)cc1)c1ccc2c(c1)Nc1ccccc1S2 | 16.5 | 39.2* | 0.1 | 34.8 | 43.4* | 86.5* | 58.7* | 77.4*
CCOC(=O)C1=C(N)n2c(s/c(=C/c3ccco3)c2=O)=C(C(=O)OC)C1c1ccco1 (centres undefined) | 7.7 | 56.7* | 3.5 | 9.4 | 39.1* | 23.6 | 14.4* | -6.8
COc1ccc(NC(=S)N(CCc2ccc(OC)c(OC)c2)Cc2ccccn2)cc1 | 4.9 | -5.6 | -3.3 | -1.5 | 2.3 | / | / | /
COc1ccc(NC(=S)NCCN2CCOCC2)c(OC)c1 | 3.8 | 0.5 | 4.8 | 5.0 | -4.0 | / | / | /
NC(=O)c1ccc(NC(=O)COC(=O)c2ccccc2SCC(=O)N2CCCC2)cc1 | -1.9 | 2.0 | 7.7 | 2.0 | 3.6 | / | / | /
COc1cc([N+](=O)[O-])cc(/C=N/NC(=O)C(C)Nc2cccc3ccccc23)c1O (centres undefined) | 9.5 | 79.2* | 1.7 | 19.1 | 33.3* | 66.7* | 30.1* | 38.9*
Cc1cc(NC(=O)CSc2nnc(C3COc4ccccc4O3)n2N)no1 (centres undefined) | 4.7 | -1.7 | 1.7 | 7.2 | 4.1 | / | / | /
COc1cc(NC(=O)c2ccno2)cc(C(=O)Nc2cccc(C(F)(F)F)c2)c1 | -91.5 | 6.0 | 2.6 | -94.2 | -92.6 | / | / | /
COC(=O)CNC(=O)C1Nc2ccc(OC(F)(F)F)cc2C2C=CCC12 (centres undefined) | 5.3 | 38.6* | -1.0 | 26.6 | 46.9* | 1.0 | -0.2 | -3.7
O=C(NC1CCCCC1)c1ccc(NS(=O)(=O)c2cccc3cccnc23)cc1 | -3.4 | 0.3 | -1.2 | -10.3 | -4.5 | / | / | /
COc1cc(/C=C/C(=O)O)cc(OC)c1OC | 7.2 | 2.3 | 5.9 | 1.2 | -0.8 | / | / | /
COc1cc(/C=C/C(=O)O)cc(S(=O)(=O)Nc2cc(Cl)c(Cl)cc2Cl)c1OC | 1.8 | 64.8* | 5.6 | -10.8 | 32.4* | 36.6* | 7.4* | 34.8*
O=C(OCc1cccnc1)C1=Cc2ccccc2OC1 | -3.7 | 0.3 | -0.4 | -5.3 | -8.8 | / | / | /
CC1(C)CC(=O)C=C(Nc2ccc(OCC(F)(F)C(F)F)cc2)C1 | 12.2 | -6.2 | -3.5 | -0.6 | 0.3 | / | / | /
Cc1ccc(Cl)cc1N1CCN(C(=O)C2CCN(S(C)(=O)=O)CC2)CC1 | 12.2 | 1.1 | 5.3 | -0.9 | 1.5 | / | / | /
C=CCSC1=N/C(=C\c2cc(OCC)c(OC(C)=O)c([N+](=O)[O-])c2)C(=O)S1 | -11.2 | 40.6* | 5.7 | 27.7 | 36.7* | 61.0* | 19.8* | 84.9*
CC(=NO)C1CCC2C3CCC4CC(=NO)CCC4(C)C3C(C)(O)CC12C (centres undefined) | -1.6 | -1.1 | 5.4 | -9.4 | -2.6 | / | / | /
Cc1ccc(/C=C2\SC(=S)N(CC3CCCO3)C2=O)o1 (centres undefined) | 5.3 | 46.5* | -6.9 | 7.6 | 29.6* | 40.1* | 15.3* | -15.6
Cc1ccc(S(=O)(=O)/N=C2\C=C(NS(=O)(=O)c3ccccc3)C(=O)c3ccccc32)c(C)c1 | 6.7 | 53.9* | -2.8 | -1.0 | 49.8* | 85.8* | 58.2* | 35.6*
COc1ccccc1Cc1c(-c2cccc(Br)c2)nc2ccc(Br)cn12 | 7.5 | 53.6* | -1.4 | / | 4.6 | 15.1 | 7.3* | /
C=CCSC1=N/C(=C\C=C\c2ccco2)C(=O)S1 | 13.3 | 57.6* | 16.1 | 23.7 | 64.1* | 45.4* | 21.2* | 6.8 | DNA CAG DR=i
